Substitutions are numbered along the chain they refer to. Several values for one entry are separate records, joined by “and”; a condition that tells them apart may be missing. Equal entries are not always repeated.
Experiments:
Type in all cases: biochemical
Kir6.2ΔC26 333K channel = experiment: ATP inhibition of 333K channels, inside-out patch; conditions: read-out: Ki,ATP, Xenopus oocytes, without SUR, n = 6
Kir6.2ΔC26 334E channel = experiment: ATP inhibition of 334E channels, inside-out patch; conditions: read-out: Ki,ATP, Xenopus oocytes, without SUR, −80 mV
Kir6.2ΔC26 334F channel = experiment: ATP inhibition of 334F channels, inside-out patch; conditions: read-out: Ki,ATP, Xenopus oocytes, without SUR, −80 mV
Kir6.2ΔC26 334A channel = experiment: ATP inhibition of 334A channels, inside-out patch; conditions: read-out: Ki,ATP, Xenopus oocytes, without SUR, −80 mV
[1] = target: T1, Kir6.2ΔC26 G334 (wild type) channel (Homo sapiens, UniProt Q14654); experiment: ATP inhibition of wild-type
T1 sequence (Q14654 1-364 limits assumed): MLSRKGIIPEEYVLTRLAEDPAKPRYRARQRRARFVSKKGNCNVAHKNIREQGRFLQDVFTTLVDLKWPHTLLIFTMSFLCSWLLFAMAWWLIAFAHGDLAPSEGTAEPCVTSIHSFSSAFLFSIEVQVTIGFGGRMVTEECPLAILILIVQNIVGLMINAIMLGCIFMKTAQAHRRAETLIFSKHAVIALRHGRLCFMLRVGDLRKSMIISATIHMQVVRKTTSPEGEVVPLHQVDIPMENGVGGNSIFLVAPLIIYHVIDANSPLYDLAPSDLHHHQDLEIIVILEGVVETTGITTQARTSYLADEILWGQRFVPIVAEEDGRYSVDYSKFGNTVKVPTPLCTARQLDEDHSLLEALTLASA

[2] = target: wild-type SUR1/Kir6.2 channel (Homo sapiens, UniProt Q14654); conditions: 50 μM protamine
How it was run: (§1)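 Channels expressed in Xenopus oocytes: SUR1 plus Kir6.2 for line 1, Kir6.2ΔC26/G334R for line 2. Inside-out patches were held at −80 mV. Pipette contained (mM) 150 KCl, 10 NaCl, 1 CaCl2, 10 EGTA, 10 HEPES, pH 7.4. […] Signals filtered at 4 kHz, sampled at 20 kHz. Half-amplitude event detection, missed-event-corrected duration histogram fits, n = 5, mean ± SEM.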

[3] = target: T2, Kir6.2/ΔC26/G334R channel (slow burst exit gating patches) (Homo sapiens, UniProt Q14654, G334R); conditions: 50 μM protamine
T2 sequence (Q14654 1-364 G334R limits assumed): T1 sequence (Q14654 1-364 limits assumed) with G334R
How it was run: as §1

Chain of wild-type SUR1/Kir6.2 channel (Q14654 whole entry): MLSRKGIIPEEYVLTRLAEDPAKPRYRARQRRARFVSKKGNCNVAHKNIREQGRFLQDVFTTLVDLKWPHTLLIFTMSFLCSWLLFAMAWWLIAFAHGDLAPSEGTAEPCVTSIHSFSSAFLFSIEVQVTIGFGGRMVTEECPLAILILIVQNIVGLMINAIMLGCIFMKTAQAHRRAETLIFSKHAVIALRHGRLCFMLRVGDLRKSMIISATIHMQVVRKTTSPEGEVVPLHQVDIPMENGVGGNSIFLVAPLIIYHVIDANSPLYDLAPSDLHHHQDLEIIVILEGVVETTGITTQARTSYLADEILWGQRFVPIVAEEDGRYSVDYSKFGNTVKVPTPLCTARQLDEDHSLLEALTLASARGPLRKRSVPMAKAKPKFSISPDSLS
Chain of wild-type SUR1/Kir6.2 channel (Q09428 whole entry partner): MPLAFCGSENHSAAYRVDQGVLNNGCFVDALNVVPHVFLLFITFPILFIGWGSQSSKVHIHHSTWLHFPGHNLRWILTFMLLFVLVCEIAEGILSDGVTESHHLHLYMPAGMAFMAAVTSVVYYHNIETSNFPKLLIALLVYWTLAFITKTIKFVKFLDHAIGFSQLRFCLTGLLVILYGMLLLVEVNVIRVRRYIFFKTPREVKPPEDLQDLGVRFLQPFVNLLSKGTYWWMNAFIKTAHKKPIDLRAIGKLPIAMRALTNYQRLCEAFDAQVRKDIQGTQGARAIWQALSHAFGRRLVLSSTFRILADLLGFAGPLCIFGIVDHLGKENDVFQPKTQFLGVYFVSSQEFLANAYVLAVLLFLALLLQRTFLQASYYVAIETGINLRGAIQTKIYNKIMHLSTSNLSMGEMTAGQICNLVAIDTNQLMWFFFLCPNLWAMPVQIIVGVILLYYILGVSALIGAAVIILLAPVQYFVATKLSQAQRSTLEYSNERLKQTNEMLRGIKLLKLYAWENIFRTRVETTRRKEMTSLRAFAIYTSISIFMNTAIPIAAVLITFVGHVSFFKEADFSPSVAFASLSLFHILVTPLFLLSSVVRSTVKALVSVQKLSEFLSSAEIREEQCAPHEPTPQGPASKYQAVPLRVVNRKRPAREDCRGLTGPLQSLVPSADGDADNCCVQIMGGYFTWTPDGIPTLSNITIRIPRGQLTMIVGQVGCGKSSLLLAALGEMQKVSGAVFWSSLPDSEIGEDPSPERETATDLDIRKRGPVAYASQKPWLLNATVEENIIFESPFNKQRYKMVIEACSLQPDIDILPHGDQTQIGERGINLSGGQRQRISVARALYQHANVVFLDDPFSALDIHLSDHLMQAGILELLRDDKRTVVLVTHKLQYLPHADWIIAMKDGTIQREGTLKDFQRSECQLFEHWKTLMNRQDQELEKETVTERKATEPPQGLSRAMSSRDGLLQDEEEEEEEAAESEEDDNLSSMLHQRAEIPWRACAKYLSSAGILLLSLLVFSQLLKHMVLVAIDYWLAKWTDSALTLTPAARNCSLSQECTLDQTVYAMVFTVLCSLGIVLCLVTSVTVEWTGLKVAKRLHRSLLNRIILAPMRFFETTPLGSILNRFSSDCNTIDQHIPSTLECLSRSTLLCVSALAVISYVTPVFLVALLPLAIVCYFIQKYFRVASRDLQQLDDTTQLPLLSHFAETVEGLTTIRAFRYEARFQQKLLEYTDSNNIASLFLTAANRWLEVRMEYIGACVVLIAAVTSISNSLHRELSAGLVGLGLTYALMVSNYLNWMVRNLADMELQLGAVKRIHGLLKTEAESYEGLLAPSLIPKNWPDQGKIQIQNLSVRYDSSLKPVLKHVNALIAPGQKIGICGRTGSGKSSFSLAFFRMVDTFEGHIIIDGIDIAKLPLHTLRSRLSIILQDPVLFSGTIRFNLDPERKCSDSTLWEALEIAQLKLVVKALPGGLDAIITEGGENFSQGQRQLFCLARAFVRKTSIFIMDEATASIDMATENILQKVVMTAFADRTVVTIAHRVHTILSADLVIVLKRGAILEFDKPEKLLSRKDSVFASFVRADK

Nc1ncnc2c1ncn2[C@@H]1O[C@H](COP(=O)(O)OP(=O)([O-])OP(=O)([O-])O)[C@@H](O)[C@H]1O.[Mg+2] [ATP]
Ki (Kir6.2ΔC26 333K channel): 2200 ± 300 µM
Ki (Kir6.2ΔC26 334E channel): 5900 ± 20 µM
Ki (Kir6.2ΔC26 334F channel): 3000 µM and 3100 µM
Ki (Kir6.2ΔC26 334A channel): 2100 ± 50 µM
inhibition of channel activity ([1]; 10 mM ATP): complete inhibition
slope factor αH of Hill fit of ATP inhibition ([1]; wild-type channel, αH free variable): 1.0 ± 0.1

protamine
mean open time after protamine ([2]; absence of ATP, before protamine 2.1 ± 0.2 ms): 1.0 ± 0.2 ms
mean burst time after protamine ([2]; absence of ATP, before protamine 48.0 ± 7.4 ms): 2.6 ± 0.9 ms
effect on gating from the burst ([2]; cytoplasmic face, all six patches): dramatically speeded gating from the burst
mean open time after protamine ([3]; absence of ATP, n = 5, before protamine 1.9 ± 0.2 ms): 1.1 ± 0.2 ms
mean burst time after protamine ([3]; absence of ATP, n = 5, before protamine 80.3 ± 10.7 ms): 2.6 ± 1.8 ms
effect on slowed gating from the burst ([3]; all 12 patches): fully restore the fast gating from the burst

— paper PMC2266580 (The Journal of General Physiology, 2005)
